Measured values published in ChEMBL document CHEMBL3124765, “Glucal-conjugated sterols as novel vascular leakage blocker: structure-activity relationship focusing on the C17-side chain” (Eur J Med Chem, 2014).
Activity calls are given as the source filed them. The rule behind the calls is not given here.

What was measured:
Homo sapiens [1] = organism: Homo sapiens; assay: Antiapoptotic activity against VEGF-treated HREC assessed as enhancement of occludin integrity at 10 ug/ml incubated for 60 mins prior to 50 ng/ml VEGF challenge measured after 60 mins by ZO-1 staining-based microscopy; type: functional
Homo sapiens [2] = organism: Homo sapiens; assay: Antiapoptotic activity against VEGF-treated HREC assessed as enhancement of occludin integrity at 10 ug/ml incubated for 60 mins prior to VEGF challenge measured after 60 mins by immunofluorescence microscopy; type: functional
Homo sapiens [3] = organism: Homo sapiens; assay: Antiapoptotic activity against HREC assessed as stabilization of cortical actin ring by measuring reduction of VEGF-induced actin stress fibre formation at 10 ug/ml incubated for 60 mins prior to VEGF challenge measured after 60 mins by immunofluorescence microscopy; type: functional
Homo sapiens [4] = organism: Homo sapiens; assay: Antiapoptotic activity against HREC after 48 hrs by MTT assay; type: functional
How it was run: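 Serum-deprived human retinal endothelial cells (passages 2–7, grown on gelatin-coated dishes in EBM-2/EGM-2 with 20% FBS) exposed to analogs for 48 h; viability read by MTT colorimetric assay. Single-point screen at 10 mg/mL; dose-response over […]. Controls were medium alone (0 h) and DMSO vehicle.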

Mus musculus [5] = assay: Inhibition of retinal vascular leakage in C57BL/6 mouse diabetic retinopathy model at 10 ug/ml, […] after 24 hrs by FITC-dextran staining-based fluorescein angiography; type: functional, organism-based
How it was run: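 Diabetes induced in C57BL/6 mice with streptozotocin 90 mg/kg i.p. in citrate buffer pH 4.5, daily for 4 days; mice with glucose >300 mg/dl 3 days later were used. Analog ([…]) given intravitreally to one eye, DMSO to the other; n=5/group. At 24 h, leakage assessed by FITC-dextran angiography and Evans blue extraction (620 nm) normalized to retinal weight, blood dye and circulation time.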

Homo sapiens [6] = organism: Homo sapiens; assay: Antiapoptotic activity against VEGF-treated HREC assessed as enhancement of occludin integrity at 1 to 10 ug/ml incubated for 60 mins prior to 20 ng/ml VEGF challenge measured after 60 mins by ZO-1 staining-based microscopy; type: functional
Mus musculus [7] = assay: Inhibition of retinal vascular leakage in C57BL/6 mouse diabetic retinopathy model assessed as restoration of reduced occludin expression at 10 ug/ml, […] after 24 hrs by Western blotting analysis; type: functional, organism-based
Homo sapiens [8] = organism: Homo sapiens; assay: Antiapoptotic activity against HREC at 10 ug/ml after 48 hrs by MTT assay; type: functional
Mus musculus [9] = assay: Inhibition of VEGF-induced retinal vascular leakage in C57BL/6 mouse diabetic retinopathy model at 10 ug/ml, […] after 24 hrs by FITC-dextran staining-based fluorescein angiography; type: functional, organism-based
How it was run: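 Eight-week-old C57BL/6 mice received an intravitreal injection of VEGF (50 ng) with or without analog ([…]) in one eye, and DMSO vehicle (same total volume, […]) in the contralateral eye. After 24 h, 40-kDa FITC-dextran (3 mg) was injected into the left ventricle and circulated 5 min. Eyes were fixed in 4% PFA and retinas flat-mounted for fluorescence microscopy.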

Homo sapiens [10] = organism: Homo sapiens; assay: Antiapoptotic activity against HREC assessed as reduction in VEGF-induced actin stress fibre formation at 10 to 20 ug/ml incubated for 60 mins prior to VEGF challenge measured after 60 mins by immunofluorescence microscopy; type: functional

SMILES	Activity (Homo sapiens [8])	also measured
CC(=O)OC[C@H]1OC(O[C@H]2CC[C@@]3(C)C(=CC[C@H]4[C@@H]5CC[C@H](/C(C)=N/OC6CCCC6)[C@@]5(C)CC[C@@H]43)C2)C=C[C@@H]1OC(C)=O (stereo partly specified)	Active	Activity (Homo sapiens [1]): Active; Activity (Homo sapiens [2]): Active; Activity (Homo sapiens [3]): Active; Activity (Homo sapiens [4]): Dose-dependent effect; inhibition (Mus musculus [5]): Active; Activity (Homo sapiens [6]): Active; inhibition (Mus musculus [7]): Active; inhibition (Mus musculus [9]): Active
CC(=O)OC[C@H]1OC(O[C@H]2CC[C@@]3(C)C(=CC[C@H]4[C@@H]5CC[C@H](/C(C)=N/OCCC(C)C)[C@@]5(C)CC[C@@H]43)C2)C=C[C@@H]1OC(C)=O (stereo partly specified)	Active	–
CCCCCO/N=C(\C)[C@H]1CC[C@H]2[C@@H]3CC=C4C[C@@H](OC5C=C[C@H](OC(C)=O)C(COC(C)=O)O5)CC[C@]4(C)[C@H]3CC[C@]12C (single isomer, unassigned)	Active	–
CC(=O)OC[C@H]1OC(O[C@H]2CC[C@@]3(C)C(=CC[C@H]4[C@@H]5CC[C@H](/C(C)=N/O)[C@@]5(C)CC[C@@H]43)C2)C=C[C@@H]1OC(C)=O (stereo partly specified)	Active	–
C=CCO/N=C(\C)[C@H]1CC[C@H]2[C@@H]3CC=C4C[C@@H](OC5C=C[C@H](OC(C)=O)C(COC(C)=O)O5)CC[C@]4(C)[C@H]3CC[C@]12C (single isomer, unassigned)	Active	–
C=C(CCC=C(C)C)[C@H]1CC[C@]2(C)[C@@H]1[C@H](O)C[C@@H]1[C@@]3(C)CC[C@H](O[C@@H]4O[C@H](CO)[C@@H](O)[C@H](O)[C@H]4O[C@@H]4O[C@H](CO)[C@@H](O)[C@H](O)[C@H]4O)C(C)(C)[C@@H]3CC[C@]12C	Active	–
CO/N=C(\C)[C@H]1CC[C@H]2[C@@H]3CC=C4C[C@@H](OC5C=C[C@H](OC(C)=O)C(COC(C)=O)O5)CC[C@]4(C)[C@H]3CC[C@]12C (single isomer, unassigned)	Active	–
CC(C)=CCC[C@](C)(O)[C@H]1CC[C@]2(C)[C@@H]1[C@H](O)C[C@@H]1[C@@]3(C)CC[C@H](O[C@@H]4O[C@H](CO)[C@@H](O)[C@H](O)[C@H]4O[C@@H]4O[C@H](CO)[C@@H](O)[C@H](O)[C@H]4O)C(C)(C)[C@@H]3CC[C@]12C	Active	–
C/C(=C\CCC(C)C)[C@H]1CC[C@H]2[C@@H]3CC=C4C[C@@H](OC5CCCCO5)CC[C@]4(C)[C@H]3CC[C@]12C (stereo partly specified)	Active	–
CC(=O)OC[C@H]1OC(O[C@H]2CC[C@@]3(C)C(=CC[C@H]4[C@@H]5CC[C@H](/C(C)=N/OCC(C)C)[C@@]5(C)CC[C@@H]43)C2)C=C[C@@H]1OC(C)=O (stereo partly specified)	Active	–
CC(=O)OCC1OC(O[C@H]2CC[C@@]3(C)C(=CC[C@H]4[C@@H]5CC[C@H](/C(C)=N/OC6CCCCC6)[C@@]5(C)CC[C@@H]43)C2)C=C[C@@H]1OC(C)=O (single isomer, unassigned)	Active	–
CC(=O)OC[C@H]1OC(O[C@H]2CC[C@@]3(C)C(=CC[C@H]4[C@@H]5CC[C@H](/C(C)=N/OCc6ccccc6)[C@@]5(C)CC[C@@H]43)C2)C=C[C@@H]1OC(C)=O (stereo partly specified)	Active	Activity (Homo sapiens [2]): Active; Activity (Homo sapiens [3]): Active; Activity (Homo sapiens [4]): Dose-dependent effect
CC(=O)OCC1OC(O[C@H]2CC[C@@]3(C)C(=CC[C@H]4[C@@H]5CC[C@H](/C(C)=N/OC(C)C)[C@@]5(C)CC[C@@H]43)C2)C=C[C@@H]1OC(C)=O (single isomer, unassigned)	Active	–
C#CCO/N=C(\C)[C@H]1CC[C@H]2[C@@H]3CC=C4C[C@@H](OC5C=C[C@H](OC(C)=O)[C@@H](COC(C)=O)O5)CC[C@]4(C)[C@H]3CC[C@]12C (stereo partly specified)	Active	–
CCO/N=C(\C)[C@H]1CC[C@H]2[C@@H]3CC=C4C[C@@H](OC5C=C[C@H](OC(C)=O)C(COC(C)=O)O5)CC[C@]4(C)[C@H]3CC[C@]12C (single isomer, unassigned)	Active	–
CC(=O)OC[C@H]1OC(O[C@H]2CC[C@@]3(C)C(=CC[C@H]4[C@@H]5CC[C@H](/C(C)=N/OCC=C(C)C)[C@@]5(C)CC[C@@H]43)C2)C=C[C@@H]1OC(C)=O (stereo partly specified)	Active	–
CC(=O)OC[C@H]1OC(O[C@H]2CC[C@@]3(C)C(=CC[C@H]4[C@@H]5CC[C@H]([C@H](C)CCCC(C)C)[C@@]5(C)CC[C@@H]43)C2)C=C[C@@H]1OC(C)=O (stereo partly specified)	Active	Activity (Homo sapiens [1]): Active; Activity (Homo sapiens [2]): Active; Activity (Homo sapiens [3]): Active; Activity (Homo sapiens [6]): Active
CC(=O)OC[C@H]1OC(O[C@H]2CC[C@@]3(C)C(=CC[C@H]4[C@@H]5CC[C@H]([C@@](C)(O)CCCC(C)C)[C@@]5(C)CC[C@@H]43)C2)C=C[C@@H]1OC(C)=O (stereo partly specified)	–	Activity (Homo sapiens [10]): Active
CCCCO/N=C(\C)[C@H]1CC[C@H]2[C@@H]3CC=C4C[C@@H](OC5C=C[C@H](OC(C)=O)C(COC(C)=O)O5)CC[C@]4(C)[C@H]3CC[C@]12C (single isomer, unassigned)	Active	–
CC(=O)OC[C@H]1OC(O[C@H]2CC[C@@]3(C)C(=CC[C@H]4[C@@H]5CC[C@H](/C(C)=N/OC6C=CCCC6)[C@@]5(C)CC[C@@H]43)C2)C=C[C@@H]1OC(C)=O (stereo partly specified)	Active	Activity (Homo sapiens [2]): Active; Activity (Homo sapiens [3]): Active; Activity (Homo sapiens [4]): Dose-dependent effect
CC(=O)OC[C@H]1OC(O[C@H]2CC[C@@]3(C)C(=CC[C@H]4[C@@H]5CC[C@H](/C(C)=C/CCC(C)C)[C@@]5(C)CC[C@@H]43)C2)C=C[C@@H]1OC(C)=O (stereo partly specified)	Active	Activity (Homo sapiens [10]): Active
CC(=O)OC[C@H]1OC(O[C@H]2CC[C@@]3(C)C(=CC[C@H]4[C@@H]5CC[C@H](/C(C)=N/OCc6cccnc6)[C@@]5(C)CC[C@@H]43)C2)C=C[C@@H]1OC(C)=O (stereo partly specified)	inactive	–
